Published values of several laboratories.
Each line is one published result; the experiments were not run side by side.
Target: Ephrin type-A receptor 7 (EPHA7, Homo sapiens, UniProt Q15375)

Structure (SMILES) | observed | method | tested at | remaining binding
O=C(c1ccc(Nc2ncc(Cl)c(-c3ccc(Cl)s3)n2)cc1)N1CCC(N2CCCC2)CC1 | binding | competition with immobilised ligand | 1 µM | 56%
CN(C)c1ncc(F)c(-c2cnn3ncccc23)n1 | binding |  | 1 µM | 100%
O=C(NCC1CCOCC1)c1n[nH]cc1NC(=O)c1c(F)cccc1F | binding | competition with immobilised ligand | 1 µM | 97%
CS(=O)(=O)N1CCCC(NC(=O)[C@H](CCC2CCCCC2)NC(=O)c2ccc(CNc3ncnc4c3nnn4-c3ccccc3)cc2)C1 (some centres unmarked) | cell-free assay | competition with immobilised ligand | 0.1 µM | 98%
N[C@@H]1CCN(c2nccc(-c3cnn4ncccc34)n2)C1 | binding |  | 1 µM | 91%
O=C(Nc1cccnn1)N1CCC(=Cc2cccc(Oc3ccc(C(F)(F)F)cn3)c2)CC1 | cell-free assay | competition with immobilised ligand | 1 µM | 95%
COc1cnc(Nc2cccc(S(N)(=O)=O)c2)nc1N1CCN(c2ccccc2)CC1 | binding | competition with immobilised ligand | 1 µM | 86%
CN(C)c1nccc(-c2cnc3ncccn23)n1 | binding |  | 1 µM | 68%
O=C(NCCCN1CCOCC1)c1ccc(Nc2ncc(Cl)c(-c3ccc(Cl)s3)n2)cc1 | binding | competition with immobilised ligand | 1 µM | 60%
Cc1cc(-n2nc(Cc3cc(F)cc(C(F)(F)F)c3)nc2C)ccc1C(N)=O | cell-free assay | competition with immobilised ligand | 1 µM | 98%
F[C@@H]1CCN(c2nccc(-c3cnn4ncccc34)n2)C1 | binding |  | 1 µM | 100%
CNC(=O)[C@@H]1CC[C@@H](n2c(-c3ccc4cnccc4c3)nc3ccc(C(=O)NCc4cccc(C(N)=O)c4)cc32)C1 | binding | competition with immobilised ligand | 1 µM | 100%
C[C@@H](c1ccc(-n2cnc3c(N)ncnc32)cc1)N1CCc2nn(C)c(Cc3ccccc3)c2C1=O | binding | competition with immobilised ligand | 0.1 µM | 69%
CN(c1nccc(-c2cnn3ncccc23)n1)C1CC1 | binding |  | 1 µM | 100%
CCOC(=O)c1cc2cc(-c3cc(C(=O)NCc4ccc(C(=O)O)cc4)nn3C)ccc2[nH]1 | cell-free assay | competition with immobilised ligand | 0.1 µM | 97%
C[C@@H]1CCN(c2nccc(-c3cnn4ncccc34)n2)C1 | binding |  | 1 µM | 84%
Cn1cc(Cl)c2c(Oc3c(F)cc(Nc4cc(Cl)nc(N)n4)cc3F)ccnc21 | cell-free assay | competition with immobilised ligand | 0.1 µM | 96%
Cc1cnc(Nc2ccc(C(=O)N3CCC(N4CCCC4)CC3)cc2)nc1-c1cc2ccccc2s1 | binding | competition with immobilised ligand | 1 µM | 67%
O=C1NC(c2ccccn2)Sc2ccccc21 (centres unmarked) | cell-free assay | competition with immobilised ligand | 1 µM | 72%
Nc1ncc2c(n1)-c1c([nH]c3ccc(C#CC4CC4)cc13)CCCC2 | binding | competition with immobilised ligand | 1 µM | 100%
